For series [1], the system named is Intestine. As to the kind of experiment: Drug uptake in Sprague-Dawley rat intestine at 22 MBq/body, iv administered as bolus coadministered with rifampicin measured after 60 mins by PET analysis. The format is ADME, organism-based. Particulars: in vivo, 1 h; call rule not given here. The essentials: (§1)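 Rats were anesthetized with 1.5% isoflurane in nitrous oxide/oxygen (7/3). The 11C tracer (approx. 22 MBq per animal) was given as an IV bolus through a tail-vein catheter, followed by a 60 min microPET emission scan. Regions of interest were set on liver, intestine, kidney and urinary bladder. Uptake was decay-corrected to injection time and expressed as % dose/tissue or % dose/mL blood, normalized to injected radioactivity. Rifampicin was infused at 1.5 µmol/min/kg where applied.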

The test system of series [2] is Liver. As to the kind of experiment: Drug uptake in Sprague-Dawley rat liver at 22 MBq/body, iv administered as bolus coadministered with rifampicin measured after 2 mins by PET analysis. The format is ADME, organism-based. Particulars: in vivo. The essentials: as §1
A short description of series [3]: Drug uptake in Sprague-Dawley rat urinary bladder at 22 MBq/body, iv administered as bolus measured after 60 mins by PET analysis. The conditions noted are these: in vivo, 1 h. The format is ADME, organism-based. The method in brief:
as §1

Series [4] deals with Intestine. As to the kind of experiment: Drug uptake in Sprague-Dawley rat intestine at 22 MBq/body, iv administered as bolus measured after 60 mins by PET analysis. The format is ADME, organism-based. Particulars: in vivo, 1 h. The essentials: as §1
Series [5] deals with Liver. As to the kind of experiment: Drug uptake in Sprague-Dawley rat liver at 22 MBq/body, iv administered as bolus measured up to 2 mins by PET analysis. The format is ADME, organism-based. The conditions noted are these: in vivo. The essentials: as §1
Another series deals with Kidney. As to the kind of experiment: Drug uptake in Sprague-Dawley rat kidney at 22 MBq/body, iv administered as bolus measured up to 2 mins by PET analysis. The conditions noted are these: in vivo. The format is ADME, organism-based. The method in brief:
as §1

In series [6] the test system is Blood. As to the kind of experiment: Drug metabolism in Mrp2 hereditary-deficient Sprague-Dawley rat blood assessed as radiometabolite formation at 22 MBq, iv administered as bolus within 20 mins by PET analysis. The conditions noted are these: in vivo. The format is ADME, organism-based. The essentials:
(§2)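 Radiometabolite analysis, run apart from the PET scans. Blood, liver homogenate and bile were mixed with an equal volume of acetonitrile and centrifuged at 12,000 rpm for 2 min at 4 °C. The supernatant was diluted with mobile phase and run on reversed-phase HPLC (10 mM ammonium acetate/acetonitrile gradient, 2.0 mL/min). Detection was UV 254 nm plus a NaI(Tl) positron detector, reading intact tracer against metabolites.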

The test system of series [7] is Liver. As to the kind of experiment: Drug metabolism in Mrp2 hereditary-deficient Sprague-Dawley rat liver assessed as radiometabolite formation at 22 MBq, iv administered as bolus within 20 mins by PET analysis. The format is ADME, organism-based. The conditions noted are these: in vivo. The method in brief: as §2
A short description of series [8]: Drug metabolism in Mrp2 hereditary-deficient Sprague-Dawley rat bile assessed as radiometabolite formation at 22 MBq, iv administered as bolus within 20 mins by PET analysis. The format is ADME, organism-based. Particulars: in vivo. The method in brief: as §2
The test system of series [9] is Blood. As to the kind of experiment: Drug metabolism in Mrp2 hereditary-deficient Sprague-Dawley rat blood assessed as radiometabolite formation at 22 MBq, iv administered as bolus at 2 mins by PET analysis. The format is ADME, organism-based. Particulars: in vivo. The essentials: as §2
In series [10] the test system is Blood. As to the kind of experiment: Drug uptake in Mrp2 hereditary-deficient Sprague-Dawley rat blood at 22 MBq, iv administered as bolus after 20 mins by PET analysis. The format is ADME, organism-based. Particulars: in vivo. The method in brief: as §1
The test system of series [11] is Liver. As to the kind of experiment: Drug uptake in Mrp2 hereditary-deficient Sprague-Dawley rat liver at 22 MBq, iv administered as bolus after 20 mins by PET analysis. The format is ADME, organism-based. Particulars: in vivo. The essentials:
as §1

Series [12] in a line: Drug uptake in Mrp2 hereditary-deficient Sprague-Dawley rat bile at 22 MBq, iv administered as bolus after 20 mins by PET analysis. The format is ADME, organism-based. Particulars: in vivo.
Series [13] deals with Hepatocyte. As to the kind of experiment: Metabolic stability in human hepatocytes. The format is ADME, cell-based.
Series [14] deals with Hepatocyte. As to the kind of experiment: Metabolic stability in rat hepatocytes. The format is ADME, cell-based.

The structures appear in SMILES notation.

As to `C/C(=C\[11CH3])C(=O)O[C@H]1C[C@H](O)C=C2C=C[C@H](C)[C@H](CC[C@@H](O)C[C@@H](O)CC(=O)[O-])[C@H]21.[Na+]`, the Drug uptake entry in the series with Intestine [1] is reported as “Not Active”; in the series with Liver [2] it was “Not Active”; in [3], 1.51%; in the series with Intestine [4], 67.9%; with Liver [5] it was “Active”; in the series with Kidney it was “Active”. Also, the Drug uptake result (in the series with Blood [10]; in the series with Liver [11]; in [12]) was “Active” throughout. The Drug metabolism result (in the series on Blood [6]; in the series on Liver [7]; in [8]; with Blood [9]) was “Active” each time. Further, the Stability result with Hepatocyte [13] and in the series with Hepatocyte [14] was “Stable” each time.

These data come from ChEMBL document CHEMBL2034928, “Synthesis of [(11)C]dehydropravastatin, a PET probe potentially useful for studying OATP1B1 and MRP2 transporters in the liver” (Bioorg Med Chem, 2012).
